# Activity calls are given as the source filed them.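 The calls were made as follows, unless noted: active = GFP response above 150% of the DMSO level; inconclusive = fewer than 70 events counted for a yeast strain; inactive = the rest.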
# How the values were obtained:
# [1] = hit retest on RPL19A-GFP reporter strain – cell-based, S. cerevisiae, flow cytometry, cherry picks, mother/daughter gates, confirmation (AID 2270;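 active = GFP response below 50% of the DMSO control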); conditions: 3 h, at 10 µM, stronger effect = lower value, 100 = same GFP as DMSO wells
# [2] = yeast TOR pathway reporter LAP4-GFP change – cell-based, cherry picks, flow cytometry, mother/daughter gates, confirmation (AID 2271;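 active = GFP response above 150% of the DMSO control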;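 also: ratio of sample to DMSO plate mean so 100% equals DMSO level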); conditions: S. cerevisiae LAP4-GFP strain, 3 h, at 10 µM, stronger effect = higher value, 100 means same as DMSO control
# How it was run: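 System: Alexa 633-stained baker's yeast GFP-fusion strain / Medium: synthetic complete (SC) yeast growth medium / Doses: compound at 10 µM, single point / Times: 3 h treatment at 30 °C with rotation / Detection: HT flow cytometry, GFP fluorescence channel / Benchmarks: DMSO-only negative wells, rapamycin 400 ng/mL positive wells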
# [3] = TOR pathway reporter MEP2-GFP, retest of hits – S. cerevisiae, flow cytometry GFP, cherry picks, confirmation (AID 2272;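 active = GFP response above 150% of the DMSO control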;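 also: ratio of well signal to plate DMSO mean so 100% equals DMSO level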); conditions: S. cerevisiae MEP2-GFP strain, 3 h, at 10 µM, stronger effect = higher value
# [4] = yeast AGP1-GFP fluorescence change, single-dose – cell-based, flow cytometry, S. cerevisiae, cherry picks, confirmation (AID 2273);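 also: median GFP channel fluorescence over the whole cell population gate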; conditions: S. cerevisiae AGP1-GFP strain, 3 h, at 10 µM
# [5] = TOR pathway CIT2 reporter hit retest – S. cerevisiae, GFP fusion, cherry picks, mother/daughter gates, confirmation (AID 2274); conditions: S. cerevisiae CIT2-GFP strain, flow cytometry, 3 h, at 10 µM, stronger effect = higher value
# [6] = measured here: daughter cell gate
# [7] = measured here: mother cell gate
# [8] = measured here: daughter cell gate response
# [9] = measured here: mother cell gate response
SMILES,GFP response vs DMSO [1],"GFP response vs DMSO [1, 6]","GFP response vs DMSO [1, 7]",GFP response relative to DMSO [2],"GFP response relative to DMSO [2, 8]","GFP response relative to DMSO [2, 9]",GFP response vs DMSO [3],"GFP response, % of DMSO [4]","GFP response, % of DMSO [5]","GFP response, % of DMSO [5, 6]","GFP response, % of DMSO [5, 7]"
C=CCn1c(=O)c(C(=O)Nc2ccccc2C(=O)OCC)c(O)c2ccccc21,100% (inactive),101%,101%,87.2% (inactive),86.4%,89.7%,99.5% (inactive),101% (inactive),96.4% (inactive),96.4%,95.6%
CCc1cccc(C)c1NC(=O)CC1Oc2ccc(C)cc2NC1=O (stereo not drawn),99.3% (inactive),99.5%,100%,90.6% (inactive),91.3%,91.3%,101% (inactive),101% (inactive),98.6% (inactive),97.6%,98.2%
CC(C)(C)c1cc(C(c2cccnc2)N2CCN(CCO)CC2)cc(C(C)(C)C)c1O (stereo not drawn),98.2% (inactive),108%,91.3%,151% (active),168%,138%,118% (inactive),94.3% (inactive),99.3% (inactive),126%,82.8%
O=C(O)Cn1cc(/C=C/[N+](=O)[O-])c2ccccc21,97.6% (inactive),98.4%,97.2%,102% (inactive),101%,100%,100% (inactive),93.9% (inactive),99.7% (inactive),99.1%,99.7%
COc1ccc(C2CC(c3ccccc3)=NN2S(=O)(=O)c2ccc(C)cc2)c(OC)c1 (stereo not drawn),102% (inactive),98.8%,100%,102% (inactive),99.1%,104%,103% (inactive),101% (inactive),102% (inactive),99.2%,99.3%
COc1ccc(-n2c(N)c(C(=O)Nc3c(C)n(C)n(-c4ccccc4)c3=O)c3nc4ccccc4nc32)cc1,97.4% (inactive),94.4%,98.1%,99.5% (inactive),99.1%,99.4%,103% (inactive),102% (inactive),94.4% (inactive),93.8%,94.4%
CCOC(=O)c1ccc(NC(=O)c2ccc3c(c2)C(=O)N(Cc2cccnc2)C3=O)cc1,100% (inactive),99.6%,100%,94.1% (inactive),96%,94%,102% (inactive),99.3% (inactive),99.7% (inactive),101%,98.5%
CCn1c(=O)c(C(=O)Nc2ccccc2C)c(O)c2ccccc21,97.8% (inactive),98.1%,97.9%,102% (inactive),102%,99.3%,105% (inactive),96% (inactive),96.9% (inactive),99.1%,96.1%
Cc1cc(C(=O)Nc2nc(-c3ccccn3)cs2)ccc1[N+](=O)[O-],104% (inactive),107%,97.2%,158% (active),149%,155%,107% (inactive),84.3% (inactive),105% (inactive),110%,99.3%
Cc1c(NC2=C(Cl)C(=O)N(c3ccccc3Cl)C2=O)c(=O)n(-c2ccccc2)n1C,94.7% (inactive),96.6%,95.6%,93.7% (inactive),96.6%,94.1%,96.6% (inactive),102% (inactive),110% (inactive),108%,110%
CCNC(=O)/C(C#N)=C/c1c(N(Cc2ccccc2)Cc2ccccc2)nc2ccccn2c1=O,101% (inactive),101%,102%,102% (inactive),101%,103%,110% (inactive),99.3% (inactive),105% (inactive),108%,104%
O/C=c1\ccc2cccc3nc(C(F)(F)F)nc1c23,111% (inactive),111%,110%,172% (active),167%,178%,269% (active),108% (inactive),179% (active),171%,181%
COc1cc(/C=N/Nc2nc(C)cc(=O)[nH]2)ccc1O,100% (inactive),104%,98.8%,87.2% (inactive),89.3%,86.7%,106% (inactive),105% (inactive),117% (inactive),121%,115%
O=[N+]([O-])c1cccc(/C=N/Nc2ncc(Br)cn2)c1,90.9% (inactive),88.5%,90.6%,129% (inactive),121%,132%,128% (inactive),137% (inactive),86.1% (inactive),86.9%,83.7%
COc1cc(NC(=O)c2ccccc2[N+](=O)[O-])ccc1NC(=O)c1cc2ccccc2o1,101% (inactive),99.1%,101%,97% (inactive),97.5%,97.3%,103% (inactive),101% (inactive),97.3% (inactive),97.4%,95.6%
Clc1ccc(OCCn2cnc3ccccc32)c(Cl)c1,87.5% (inactive),82.3%,89.4%,134% (inactive),123%,142%,89.9% (inactive),92.7% (inactive),82.6% (inactive),80.7%,84.3%
O=[N+]([O-])c1cc(C(F)(F)F)ccc1Sc1ccc2ccccc2n1,95.8% (inactive),97%,96.4%,115% (inactive),109%,115%,102% (inactive),97.5% (inactive),95% (inactive),98.3%,93.3%

SMILES,GFP response vs DMSO [1],"GFP response vs DMSO [1, 6]","GFP response vs DMSO [1, 7]",GFP response relative to DMSO [2],"GFP response relative to DMSO [2, 8]","GFP response relative to DMSO [2, 9]",GFP response vs DMSO [3],"GFP response, % of DMSO [4]","GFP response, % of DMSO [5]","GFP response, % of DMSO [5, 6]","GFP response, % of DMSO [5, 7]"
Cc1cccc(CS(=O)(=O)c2ncc(Cl)c(C(=O)Nc3c(C)cccc3C)n2)c1,106% (inactive),98.6%,107%,106% (inactive),101%,107%,105% (inactive),99.4% (inactive),100% (inactive),97.4%,101%
COc1ccccc1N1CCN(C(=O)c2ccccc2Oc2ccccc2)CC1,96.7% (inactive),97%,95.2%,91.8% (inactive),92.9%,87.3%,101% (inactive),98.6% (inactive),98.6% (inactive),97.6%,93.8%
CCN(CC)CCCN(Cc1cc2cc3c(cc2[nH]c1=O)OCO3)C(=S)Nc1ccccc1,87.4% (inactive),74.2%,80.4%,135% (inactive),104%,131%,139% (inactive),133% (inactive),126% (inactive),103%,120%
Cc1ccc(N2CCN(C(=O)c3ccccc3Br)CC2)c(C)c1,100% (inactive),97.6%,101%,95.4% (inactive),92.8%,96.1%,98.3% (inactive),92.1% (inactive),96.9% (inactive),97.2%,96.1%
CCCC(=O)Nc1ccc(C(=O)/C=C/c2ccc(SC)cc2)cc1,99.5% (inactive),98.1%,99.2%,105% (inactive),103%,105%,102% (inactive),97.2% (inactive),95.2% (inactive),94.8%,93.4%
O=C(CSCc1cccc(Br)c1)N=Nc1c(O)[nH]c2ccccc12,76.9% (inactive),67.8%,73%,126% (inactive),102%,126%,124% (inactive),137% (inactive),130% (inactive),110%,129%
COc1ccc(-c2nc3cccc(C)n3c2NCc2ccco2)cc1OC,101% (inactive),99.5%,100%,100% (inactive),101%,101%,97.2% (inactive),99.5% (inactive),97.2% (inactive),99.3%,97.1%
Cc1cccc(C(=O)NNC(=S)NC(=O)c2ccccc2)c1,107% (inactive),110%,105%,122% (inactive),117%,128%,109% (inactive),102% (inactive),105% (inactive),116%,99.7%
CC(=O)Nc1cccc(/C(C)=N/NC(=O)c2ccccc2Cl)c1,98.2% (inactive),97.9%,98.7%,102% (inactive),102%,99.3%,100% (inactive),101% (inactive),99.7% (inactive),101%,99.7%
CCOC(=O)c1c(C)oc2c1c(C(c1cccnc1)N1CCOCC1)c(O)c1ccccc12 (stereo not drawn),95% (inactive),98.5%,89.6%,203% (active),199%,188%,124% (inactive),104% (inactive),97.8% (inactive),109%,86.3%
CCOc1ccc2nc(SCC(=O)NCC3CCCO3)c(C#N)cc2c1 (stereo not drawn),97.8% (inactive),95.9%,99.2%,99.8% (inactive),100%,101%,97.8% (inactive),96.3% (inactive),90% (inactive),91.5%,88%
CCC(C(=O)O)n1nc(-c2ccccc2)c2cc(Cl)ccc21 (stereo not drawn),98.7% (inactive),98.4%,98.2%,98.9% (inactive),96%,99.5%,99.3% (inactive),102% (inactive),101% (inactive),99.3%,102%
CCOC(=O)C1CCCN(C(=O)c2ccc(-c3ccc([N+](=O)[O-])cc3)o2)C1 (stereo not drawn),99.8% (inactive),100%,98.4%,101% (inactive),101%,101%,103% (inactive),99.3% (inactive),100% (inactive),97.6%,102%
CCCc1[nH]nc2c1C(c1ccc(OC(=O)c3ccco3)cc1)C(C#N)=C(N)O2 (stereo not drawn),99.9% (inactive),101%,101%,91.9% (inactive),92.2%,91.6%,124% (inactive),102% (inactive),105% (inactive),108%,105%
Cc1cc2ccccn2c1C(=O)c1ccc([N+](=O)[O-])o1,102% (inactive),106%,94.6%,195% (active),182%,196%,132% (inactive),109% (inactive),98.4% (inactive),106%,87.8%
O=C(N/N=C/c1ccc(-c2ccc(Br)cc2)o1)c1ccc2c(c1)OCO2,102% (inactive),98.6%,101%,99.5% (inactive),95.9%,98.4%,103% (inactive),98.8% (inactive),102% (inactive),99.2%,98.1%

# Source: PubChem BioAssay
